In experiment [1] the target is Granzyme B (Homo sapiens) (UniProt P10144). The experiment is described as follows: Inhibition of Granzyme B (unknown origin) expressed in Pichia pastoris using GrBref substrate by spectrofluorometry relative to control. In a few lines: (§1)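 Each enzyme preincubated 30 min at 37 °C with 10 μM compound, then its matched ACC substrate added (SK15 for GrA, GrKref, GrBref, Ac-KVPL-ACC for GrM, and the PR3 and hNE substrates). Enzyme levels: GrK 488 nM, GrB 18 nM, GrM 74 nM, hNE 3.3 nM, PR3 3.4 nM. Reference substrates at 200 μM. Fluorescence read at 355/460 nm; residual activity relative to an untreated enzyme control.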

For experiment [2], the target named is T1, Granzyme A (Homo sapiens) (UniProt P12544).
T1 sequence (whole entry): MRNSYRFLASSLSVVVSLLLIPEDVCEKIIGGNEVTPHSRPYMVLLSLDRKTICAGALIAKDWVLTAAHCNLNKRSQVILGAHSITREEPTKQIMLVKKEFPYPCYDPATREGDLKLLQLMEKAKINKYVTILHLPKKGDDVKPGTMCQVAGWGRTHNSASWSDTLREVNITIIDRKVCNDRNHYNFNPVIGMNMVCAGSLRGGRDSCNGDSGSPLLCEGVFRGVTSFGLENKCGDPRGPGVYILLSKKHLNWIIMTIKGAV
The experiment is described as follows: Binding affinity to Granzyme A (unknown origin) expressed in Pichia pastoris assessed as appearance of fluorescent 35 kDa species at enzyme to probe ratio was 1:1 incubated for 5 mins by SDS-PAGE based in-gel detection method. In a few lines: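 Recombinant GrA (Pichia pastoris) at 250 nM with 250 nM Cy5 probe (1:1) in Tris/NaCl/CaCl2/Tween-20 buffer pH 7.5, 37 °C, for 0–120 min. Reduced in SDS/DTT at 95 °C, run on 4–12% Bis-Tris SDS-PAGE, transferred to nitrocellulose, fluorescence read at 658 nm.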

Experiment [3] addresses T1, Granzyme A (Homo sapiens). The experiment is described as follows: Inhibition of Granzyme A (unknown origin) expressed in Pichia pastoris using SK15 substrate by spectrofluorometry relative to control. In a few lines:
as §1

Experiment [4] deals with T1, Granzyme A (Homo sapiens). The experiment is described as follows: Binding affinity to Granzyme A zymogen form (unknown origin) expressed in Pichia pastoris at 500 nM in presence of 1 uM compound 3 by Western blot analysis. In a few lines:
(§2)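 Active GrA or proenzyme diluted to 250 nM final in pH 7.5 assay buffer, with or without 1 h preincubation with 1 μM diphenyl phosphonate inhibitor at 37 °C. Probe added at 500 nM final for another 1 h, then SDS/DTT, SDS-PAGE and transfer. Probe read at 658 nm, anti-GrA rabbit monoclonal with Alexa 488 secondary.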

In experiment [5] the target is T1, Granzyme A (Homo sapiens). The experiment is described as follows: Binding affinity to Granzyme A active form (unknown origin) expressed in Pichia pastoris at 500 nM in presence of 1 uM methyl 4-[(3S)-3-[[2-[(2S)-2-[(1-diphenoxyphosphoryl-4-guanidinobutyl)carbamoyl]-2,3,3a,4,5,6,7,7a-octahydroindol-1-yl]-2-oxoethyl]carbamoyl]-3,4-dihydro-1H-isoquinolin-2-yl]-4-oxobutanoate by Western blot analysis. In a few lines:
as §2

Experiment [6] concerns the target T1, Granzyme A (Homo sapiens). The experiment is described as follows: Binding affinity to Granzyme A in human NK92 cells at 1 uM treated 1 hr after GrA covalent inhibitor methyl 4-[(3S)-3-[[2-[(2S)-2-[(1-diphenoxyphosphoryl-4-guanidinobutyl)carbamoyl]-2,3,3a,4,5,6,7,7a-octahydroindol-1-yl]-2-oxoethyl]carbamoyl]-3,4-dihydro-1H-isoquinolin-2-yl]-4-oxobutanoate dosing and measured 30 mins to 2 hrs post dose by SDS-PAGE analysis. It is filed as cell-based.

Experiment [7] deals with T1, Granzyme A (Homo sapiens). The experiment is described as follows: Binding affinity to Granzyme A zymogen form (unknown origin) expressed in Pichia pastoris by Western blot analysis. In a few lines: as §2
(In general: A western blot detects proteins with antibodies after separation by electrophoresis.)

The target of experiment [8] is T2, Neutrophil elastase (Homo sapiens) (UniProt P08246).
T2 sequence (whole entry): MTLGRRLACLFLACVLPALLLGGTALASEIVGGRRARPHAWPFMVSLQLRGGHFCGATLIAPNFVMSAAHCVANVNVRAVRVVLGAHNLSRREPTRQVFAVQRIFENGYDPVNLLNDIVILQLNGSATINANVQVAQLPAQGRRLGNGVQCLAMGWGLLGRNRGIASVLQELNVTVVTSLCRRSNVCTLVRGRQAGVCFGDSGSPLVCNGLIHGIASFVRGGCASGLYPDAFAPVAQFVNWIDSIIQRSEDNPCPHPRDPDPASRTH
The experiment is described as follows: Inhibition of human neutrophil elastase expressed in Pichia pastoris using Ac-Arg(NO)2-Glu(Bzl)-Oic-Abu-ACC substrate by spectrofluorometry relative to control. In a few lines:
as §1

The target of experiment [9] is T1, Granzyme A (Homo sapiens). The experiment is described as follows: Binding affinity to Granzyme A in human NK92 cells at 1 uM measured 30 mins to 2 hrs post dose by SDS-PAGE analysis. The class given is cell-based.
For experiment [10], the target named is T3, Granzyme K (Homo sapiens) (UniProt P49863).
T3 sequence (whole entry): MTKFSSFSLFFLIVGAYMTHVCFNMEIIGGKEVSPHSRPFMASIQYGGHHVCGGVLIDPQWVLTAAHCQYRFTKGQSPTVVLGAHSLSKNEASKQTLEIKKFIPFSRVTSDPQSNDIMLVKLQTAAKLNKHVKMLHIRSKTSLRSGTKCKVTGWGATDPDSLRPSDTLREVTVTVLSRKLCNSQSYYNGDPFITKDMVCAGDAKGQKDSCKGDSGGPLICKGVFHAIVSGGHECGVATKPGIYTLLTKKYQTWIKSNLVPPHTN
The experiment is described as follows: Inhibition of Granzyme K (unknown origin) expressed in Pichia pastoris using GrKref substrate by spectrofluorometry relative to control. As to conditions: concentration not given here. An outline of the steps: as §1

Experiment [11] addresses T1, Granzyme A (Homo sapiens). The experiment is described as follows: Binding affinity to Granzyme A in human NK92 cells at 250 nM to 2 uM incubated for 1 hr by SDS-PAGE based in-gel detection assay. The class given is cell-based.
Experiment [12] addresses T4, Granzyme M (Homo sapiens) (UniProt P51124).
T4 sequence (whole entry): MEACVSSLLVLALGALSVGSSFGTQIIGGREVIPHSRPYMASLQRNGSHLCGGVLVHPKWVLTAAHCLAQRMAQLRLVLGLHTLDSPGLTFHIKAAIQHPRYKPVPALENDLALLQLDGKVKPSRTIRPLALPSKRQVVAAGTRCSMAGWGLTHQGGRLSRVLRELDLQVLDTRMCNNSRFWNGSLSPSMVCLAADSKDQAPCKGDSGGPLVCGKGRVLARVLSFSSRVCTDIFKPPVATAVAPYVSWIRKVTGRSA
The experiment is described as follows: Inhibition of Granzyme M (unknown origin) expressed in Pichia pastoris using Ac-Lys-Val-Pro-Leu-ACC substrate by spectrofluorometry relative to control. In a few lines:
as §1

The target in experiment [13] is T1, Granzyme A (Homo sapiens). The experiment is described as follows: Binding affinity to Granzyme A active form (unknown origin) expressed in Pichia pastoris by Western blot analysis. In a few lines:
as §2

The target of experiment [14] is T5, Myeloblastin (Homo sapiens) (UniProt P24158).
T5 sequence (whole entry): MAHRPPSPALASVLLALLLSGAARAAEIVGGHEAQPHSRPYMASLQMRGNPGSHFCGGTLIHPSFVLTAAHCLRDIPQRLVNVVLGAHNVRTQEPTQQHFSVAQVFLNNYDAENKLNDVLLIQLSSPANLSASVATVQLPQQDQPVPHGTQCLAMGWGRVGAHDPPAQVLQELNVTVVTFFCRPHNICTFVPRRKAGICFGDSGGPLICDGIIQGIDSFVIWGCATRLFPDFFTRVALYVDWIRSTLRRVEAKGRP
The experiment is described as follows: Inhibition of PR3 (unknown origin) expressed in Pichia pastoris using Ac-Glu(O-Bzl)-Lys(Ac)-Hyp(Bzl)-Nva-ACC substrate by spectrofluorometry relative to control. An outline of the steps: as §1

In experiment [15] the target is T1, Granzyme A (Homo sapiens). The experiment is described as follows: Binding affinity to Granzyme A (unknown origin) expressed in Pichia pastoris assessed as minimum concentration needed for GrA labeling at enzyme to probe ratio was 1:1 incubated for 5 to 30 mins by SDS-PAGE based in-gel detection method. In a few lines: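 Recombinant GrA (Pichia pastoris), 250 nM, with probe at 10–500 nM for 30 min at 37 °C in pH 7.5 Tris/NaCl/CaCl2/Tween-20 buffer. SDS/DTT reduction, 4–12% Bis-Tris SDS-PAGE, transfer, and probe fluorescence at 658 nm, used to estimate the lowest labeling concentration.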

The target of experiment [16] is T1, Granzyme A (Homo sapiens). The experiment is described as follows: Inhibition of Granzyme A (unknown origin) expressed in Pichia pastoris assessed as second- order inhibition rate constant (Kobs/I ratio) pre-incubated with SK15 substrate for 15 mins before enzyme addition by spectrofluorometry. In a few lines:
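Recombinant GrA at 350 nM, pre-warmed at 37 °C, added to SK15 substrate that had been preincubated 15 min at 37 °C with varied inhibitor or probe (inhibitor range 714–333 nM, SK15 10 μM). Tris/NaCl/CaCl2/Tween-20 buffer, pH 7.5. AMC-type fluorescence at 355/460 nm under pseudo-first-order conditions to give kobs/I. Mean of at least three experiments with standard deviation.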

Active and inactive are the calls of the source. The calls are words filed in the database; no cut-off is given here.

Granzyme B (Homo sapiens), sequence (P10144 whole entry): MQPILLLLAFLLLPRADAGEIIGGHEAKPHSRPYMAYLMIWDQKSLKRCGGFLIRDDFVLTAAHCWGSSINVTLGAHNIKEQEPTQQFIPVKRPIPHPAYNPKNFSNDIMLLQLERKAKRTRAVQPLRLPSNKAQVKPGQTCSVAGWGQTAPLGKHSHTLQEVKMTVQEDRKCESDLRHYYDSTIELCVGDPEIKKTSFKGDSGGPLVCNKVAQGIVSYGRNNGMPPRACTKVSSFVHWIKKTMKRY

In general, inhibition refers to how much of the control response was suppressed. Turning to `CN1\C(=C/C=C/C=C/C2N(CCCCCC(=O)NCCCCCC(=O)N3Cc4ccccc4C[C@H]3C(=O)NCC(=O)N3C4CCCCC4C[C@H]3C(=O)NC(CCCNC(=N)N)P(=O)(Oc3ccccc3)Oc3ccccc3)c3ccccc3C2(C)C)C(C)(C)c2ccccc21` (stereo partly specified), the inhibition result in [1], in experiment [3], in experiment [8], in [12] and in [14] was “inactive” throughout. Further, the outcome in experiment [2], in [9], in experiment [11] and in experiment [13] was Active. The outcome in experiment [4], in [5], in experiment [6] and in [7] was inactive. In experiment [10], this compound came in with an inhibition of 3%. For the same compound, the MEC in experiment [15] came to 50 nM. For the same compound, the Ratio in [16] worked out at 3520 s⁻¹ M⁻¹.

Source of the values: ChEMBL document CHEMBL4342470, “Detection of Active Granzyme A in NK92 Cells with Fluorescent Activity-Based Probe” (J Med Chem, 2020).
